From ChEMBL document CHEMBL2062493, “Synthesis and evaluation of [¹¹C]Cimbi-806 as a potential PET ligand for 5-HT₇ receptor imaging” (Bioorg Med Chem, 2012) come the findings set out here.

Data set [1] can be described thus: Drug uptake in Danish Landrace pig thalamus pre-treated with SB269970 at 468+/-31 MBq, iv administered 30 mins post SB269970-treatment measured up to 20 mins by PET scanning. Conditions: in vivo; call rule not given here. The data set is classed as ADME, organism-based, Sus scrofa. A digest of the protocol:
(§1)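 Images were co-registered to an MRI atlas of the pig brain. Striatum was the mean of caudate and putamen, thalamus the mean of lateral and medial thalamus, and each region left/right averaged. Uptake is expressed as SUV (kBq/mL normalized to injected dose per kg). For the blocking condition, SB-269970 was infused at 0.5–1.0 mg/kg/h from 30 min before the second scan.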

The nature of data set [2]: Drug uptake in Danish Landrace pig thalamus at 468+/-31 MBq, iv after 20 mins by PET scanning. The data set is classed as ADME, organism-based, Sus scrofa. Conditions: in vivo. In a few lines:
as §1

A short description of data set [3]: Drug uptake in Danish Landrace pig cerebellum at 468+/-31 MBq, iv after 20 mins by PET scanning. Format: ADME, organism-based, Sus scrofa. Conditions: in vivo. In a few lines: as §1
The nature of data set [4]: Drug uptake in Danish Landrace pig striatum pre-treated with SB269970 at 468+/-31 MBq, iv administered 30 mins post SB269970-treatment measured up to 20 mins by PET scanning. The data set is classed as ADME, organism-based, Sus scrofa. Conditions: in vivo. A digest of the protocol: as §1
Data set [5] in a line: Drug uptake in Danish Landrace pig cerebellum pre-treated with SB269970 at 468+/-31 MBq, iv administered 30 mins post SB269970-treatment measured up to 20 mins by PET scanning. Conditions: in vivo. Format: ADME, organism-based, Sus scrofa. A digest of the protocol: as §1
Data set [6] is described as follows: Free fraction in Danish Landrace pig plasma at 5 MBq after 3 hrs by equilibrium dialysis. The data set is classed as ADME, cell-free, Sus scrofa. In general terms: In equilibrium dialysis free small molecules cross a membrane that holds back macromolecules.
The test system of data set [7] is Plasma. As to the kind of experiment: Drug metabolism in Danish Landrace pig plasma at 468+/-31 MBq, iv. Format: ADME, Sus scrofa. In a few lines:
(§2)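 Blood was drawn at 2.5–90 min and centrifuged; plasma was filtered 0.45 µm and analysed for parent and radiometabolites by column-switching HPLC with online radioactivity detection. For the blocking condition, SB-269970 was infused at 0.5–1.0 mg/kg/h from 30 min before the second scan and continued throughout it.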

The nature of data set [8]: Drug uptake in Danish Landrace pig striatum at 468+/-31 MBq, iv after 20 mins by PET scanning. Format: ADME, organism-based, Sus scrofa. Conditions: in vivo. A digest of the protocol:
as §1

Data set [9] is described as follows: Drug uptake in Danish Landrace pig striatum at 468+/-31 MBq, iv up to 20 mins by PET scanning. The data set is classed as ADME, organism-based, Sus scrofa. To be noted: in vivo. In a few lines:
as §1

Data set [10] deals with Plasma. As to the kind of experiment: Drug metabolism in Danish Landrace pig plasma pre-treated with SB269970 at 468+/-31 MBq, iv administered 30 mins post SB269970-treatment measured upto 90 mins. The data set is classed as ADME, organism-based, Sus scrofa. To be noted: in vivo. A digest of the protocol: as §2
Data set [11] can be described thus: Drug uptake in Danish Landrace pig thalamus at 468+/-31 MBq, iv up to 20 mins by PET scanning. Conditions: in vivo. The data set is classed as ADME, organism-based, Sus scrofa. A digest of the protocol: as §1
Data set [12] can be described thus: Drug uptake in Danish Landrace pig cerebellum at 468+/-31 MBq, iv up to 20 mins by PET scanning. The data set is classed as ADME, organism-based, Sus scrofa. Conditions: in vivo. In a few lines: as §1
The nature of data set [13]: Lipophilicity, log D of the compound at pH 7.4 by HPLC analysis. The data set is classed as physicochemical. To be noted: buffer. In a few lines:
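Measured by RP-HPLC on a C8 column at 37 °C with 50:50 25 mM sodium phosphate pH 7.4/MeOH at 2 mL/min and UV detection at 254 nm. LogD was derived from log retention factor via a calibration line of reference compounds with known logD.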

A short description of data set [14]: Displacement of [3H]SB269970 from 5HT7R in Danish Landrace pig brain section after 2 hrs by autoradiography. Set-up: species or system Sus scrofa. In a few lines:
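Pig brain sections incubated 2 h with [3H]SB-269970 plus varying competitor in 50 mM Tris–HCl pH 7.4. Washes were 3 × 5 min in ice-cold buffer, then a dip in ice-cold water. Sections were dried and exposed to tritium-sensitive plates for 14 days. Specific binding (total minus non-specific) was plotted against competitor concentration.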

Usually fraction unbound stands for free concentration divided by total concentration. On to `COc1cccc(OC)c1-c1cccc(CCN(C)[11CH3])c1`, for which the Drug uptake entry in data set [1], in [2], in [3], in data set [4], in [5] and in data set [8] was “Not Active” in each case. In addition, the Drug uptake entry in [9], in data set [11] and in data set [12] was “Active” throughout. Also, in data set [6], the fraction unbound at 3 h, 5 MBq was 0.235. Also, the Drug metabolism entry with Plasma [7] and in the data set on Plasma [10] was “Active” each time.
As a reminder, the logD is the decadic logarithm of the distribution of all forms, ionised or not, between an organic phase and buffer at a given pH. A higher logD goes with a more lipophilic compound. For orientation: Ki means a dissociation constant, usually derived from enzyme kinetics or from competition with a known ligand. Molecule `COc1cccc(OC)c1-c1cccc(CCN(C)C)c1` showed a pH-dependent lipophilicity (logD) in data set [13] of 4.4. Besides, in data set [14], the Ki worked out at 8.82 nM.
